This is an account of results in article PMC3992716 (European journal of pharmacology, 2013).

Each structure is given as a SMILES string.

Assay [1] deals with T1, α4β2α6β2β3 (Homo sapiens, UniProt P17787+P43681+Q05901+Q15825). The assay is classed as cell-based. In outline:
(§1)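 Xenopus oocytes defolliculated with collagenase, clamped at −60 mV and perfused with Ringer's containing 1 μM atropine. Rising test compound concentrations were co-applied with control ACh (100 μM for α4(2)β2(2)α5, 30 μM for α4β2α6β2β3), alternating with ACh alone; fresh cells were used if ACh controls fell below 75%. Peak currents were normalised to the preceding ACh control.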

For assay [2], the target named is T2, α4(2)β2(2)α5 (Homo sapiens, UniProt P17787+P30532+P43681). The assay is classed as cell-based. In outline:
as §1

The target in assay [3] is α2(2)β2(2)α5 (Homo sapiens, UniProt P17787+P30532+Q15822). Briefly: two-electrode voltage clamp, Xenopus oocytes, agonist-evoked response. The class given is cell-based.
In assay [4] the target is T2, α4(2)β2(2)α5. As to the kind of experiment: cell-based.
Assay [5] has as its target T1, α4β2α6β2β3. As to the kind of experiment: cell-based.

T2 sequence (P43681 27-627): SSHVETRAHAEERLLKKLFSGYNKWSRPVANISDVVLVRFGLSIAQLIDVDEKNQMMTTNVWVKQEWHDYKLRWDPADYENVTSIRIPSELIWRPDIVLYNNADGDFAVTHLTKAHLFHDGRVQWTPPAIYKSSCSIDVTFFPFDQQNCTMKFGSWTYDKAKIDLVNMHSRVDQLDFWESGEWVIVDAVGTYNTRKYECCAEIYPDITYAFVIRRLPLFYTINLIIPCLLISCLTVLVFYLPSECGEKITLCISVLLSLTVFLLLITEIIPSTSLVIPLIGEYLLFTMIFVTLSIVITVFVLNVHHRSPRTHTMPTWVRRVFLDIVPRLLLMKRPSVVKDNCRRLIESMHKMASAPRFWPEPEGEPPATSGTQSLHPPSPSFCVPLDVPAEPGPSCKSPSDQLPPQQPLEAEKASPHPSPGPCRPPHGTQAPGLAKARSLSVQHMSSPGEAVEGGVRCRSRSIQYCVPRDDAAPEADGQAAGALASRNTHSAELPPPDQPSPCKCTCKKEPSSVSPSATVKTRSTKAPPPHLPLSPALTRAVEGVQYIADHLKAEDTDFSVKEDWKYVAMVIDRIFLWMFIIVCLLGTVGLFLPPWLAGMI
T2 sequence (P17787 26-502): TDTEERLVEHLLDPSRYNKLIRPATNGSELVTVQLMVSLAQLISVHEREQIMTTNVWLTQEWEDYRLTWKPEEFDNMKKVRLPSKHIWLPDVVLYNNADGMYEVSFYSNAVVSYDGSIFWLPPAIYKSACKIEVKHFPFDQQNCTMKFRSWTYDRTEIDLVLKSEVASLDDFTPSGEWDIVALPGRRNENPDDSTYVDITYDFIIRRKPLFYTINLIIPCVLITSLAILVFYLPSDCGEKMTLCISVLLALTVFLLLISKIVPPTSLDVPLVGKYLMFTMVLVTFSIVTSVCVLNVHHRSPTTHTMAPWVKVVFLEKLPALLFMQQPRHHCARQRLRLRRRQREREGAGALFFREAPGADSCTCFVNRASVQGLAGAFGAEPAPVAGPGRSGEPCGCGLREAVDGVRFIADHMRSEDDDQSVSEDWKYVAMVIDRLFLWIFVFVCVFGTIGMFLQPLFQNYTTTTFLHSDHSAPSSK
T2 sequence (P30532 23-468): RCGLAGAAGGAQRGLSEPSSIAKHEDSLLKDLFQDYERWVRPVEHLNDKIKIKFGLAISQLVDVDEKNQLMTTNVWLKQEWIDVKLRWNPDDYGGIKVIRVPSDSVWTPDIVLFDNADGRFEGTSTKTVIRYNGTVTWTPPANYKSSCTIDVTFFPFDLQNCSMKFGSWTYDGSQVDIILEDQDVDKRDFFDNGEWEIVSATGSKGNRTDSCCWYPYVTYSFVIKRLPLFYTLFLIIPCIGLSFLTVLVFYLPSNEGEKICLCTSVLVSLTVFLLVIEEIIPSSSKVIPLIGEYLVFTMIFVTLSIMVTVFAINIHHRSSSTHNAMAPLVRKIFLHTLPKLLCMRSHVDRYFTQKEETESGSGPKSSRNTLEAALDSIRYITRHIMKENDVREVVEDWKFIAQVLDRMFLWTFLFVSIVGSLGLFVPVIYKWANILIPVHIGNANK
T1 sequence (P43681 27-627): as the sequence (P43681 27-627) above
T1 sequence (P17787 26-502): as the sequence (P17787 26-502) above
T1 sequence (Q15825 26-494): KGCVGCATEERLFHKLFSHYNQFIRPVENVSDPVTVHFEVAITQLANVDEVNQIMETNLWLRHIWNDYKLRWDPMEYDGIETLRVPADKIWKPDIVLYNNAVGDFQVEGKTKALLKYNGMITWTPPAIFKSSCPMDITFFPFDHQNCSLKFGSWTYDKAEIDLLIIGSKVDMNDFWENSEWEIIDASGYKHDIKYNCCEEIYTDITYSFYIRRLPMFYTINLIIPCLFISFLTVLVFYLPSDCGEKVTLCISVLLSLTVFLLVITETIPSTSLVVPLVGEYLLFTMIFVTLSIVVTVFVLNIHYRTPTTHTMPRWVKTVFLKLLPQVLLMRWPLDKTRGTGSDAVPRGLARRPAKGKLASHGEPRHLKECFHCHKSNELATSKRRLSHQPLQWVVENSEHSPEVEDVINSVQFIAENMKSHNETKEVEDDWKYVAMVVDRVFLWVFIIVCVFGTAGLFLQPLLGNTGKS
T1 sequence (Q05901 22-458): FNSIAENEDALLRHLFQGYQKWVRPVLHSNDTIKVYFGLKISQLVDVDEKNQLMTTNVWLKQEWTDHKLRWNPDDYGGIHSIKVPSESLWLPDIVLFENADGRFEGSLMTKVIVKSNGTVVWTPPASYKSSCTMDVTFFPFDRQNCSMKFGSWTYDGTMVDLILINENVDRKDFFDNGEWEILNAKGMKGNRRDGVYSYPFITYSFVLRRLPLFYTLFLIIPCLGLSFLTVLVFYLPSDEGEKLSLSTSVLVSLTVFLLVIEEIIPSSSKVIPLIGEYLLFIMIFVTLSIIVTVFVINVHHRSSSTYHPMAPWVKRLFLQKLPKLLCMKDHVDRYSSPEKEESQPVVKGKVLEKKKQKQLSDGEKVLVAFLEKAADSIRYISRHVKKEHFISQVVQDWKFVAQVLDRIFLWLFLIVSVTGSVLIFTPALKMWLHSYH
Chain of α2(2)β2(2)α5 (Q15822 27-529): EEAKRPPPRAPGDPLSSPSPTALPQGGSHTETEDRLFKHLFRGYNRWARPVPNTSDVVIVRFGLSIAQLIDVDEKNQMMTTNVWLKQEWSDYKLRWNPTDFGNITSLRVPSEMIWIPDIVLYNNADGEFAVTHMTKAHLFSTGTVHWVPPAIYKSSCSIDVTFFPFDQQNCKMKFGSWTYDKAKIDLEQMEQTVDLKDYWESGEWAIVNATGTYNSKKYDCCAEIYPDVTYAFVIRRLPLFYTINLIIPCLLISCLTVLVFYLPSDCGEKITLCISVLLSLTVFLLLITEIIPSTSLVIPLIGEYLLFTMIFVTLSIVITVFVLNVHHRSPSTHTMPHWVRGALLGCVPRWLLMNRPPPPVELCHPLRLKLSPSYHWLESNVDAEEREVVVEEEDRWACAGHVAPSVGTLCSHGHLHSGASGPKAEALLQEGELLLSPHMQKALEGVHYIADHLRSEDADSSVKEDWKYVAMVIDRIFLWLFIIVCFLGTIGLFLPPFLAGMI
Chain of α2(2)β2(2)α5 (P17787 26-502): as the sequence (P17787 26-502) above
Chain of α2(2)β2(2)α5 (P30532 23-468): as the sequence (P30532 23-468) above

As a reminder, the IC50 is the midpoint of a concentration-inhibition curve. Lower therefore signals greater potency in that assay. Consider `CNC1(C)C2CCC(C2)C1(C)C` (stereo not drawn) [R(-)Mecamylamine, N-2,3,3-tetramethylbicyclo[2.2.1]heptan-2-amine], for which the IC50 in assay [1] worked out at 13 ± 5 µM; in assay [2], 35 ± 5 µM.
On the same counts, the results for `CN[C@@]1(C)[C@@H]2CC[C@@H](C2)C1(C)C` [S(+)Mecamylamine, N-2,3,3-tetramethylbicyclo[2.2.1]heptan-2-amine] are 14 ± 7 µM and 12 ± 1 µM.
A word on the EC50: it is the concentration at which the effect is half-maximal. Read a high EC50 as weaker potency. For the compound `CCOc1cncc(/C=C/CCNC)c1` [TC-2559], the results for the half-maximal effective concentration (EC50) in assay [3], in assay [4] and in assay [5] were 6.2 ± 1 µM, 1.6 ± 0.3 µM and 1.7 ± 0.3 µM, respectively.
In assay [3], `CN1CCC[C@H]1c1cccnc1` [nicotine] yielded a 50% effective concentration (EC50) of 1.6 ± 0.2 µM.
